Compounds with a hit are over-represented: about 3.7% of the library has one in this group of screens.
KCNQ1 act: potentiates or activates the human KCNQ1 potassium channel; P51787; CHO-K1 KCNQ1, thallium flux FluxOR fluorescence; hits give high values; B-score at 10 µM; 310,000 tested, 0.35% active; AID 2648;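 active = fluorescence ratio B-score, a plate-corrected score, at least three library SD, with initial intensity B-score within 5 SD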
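Material: CHO-K1 cells stably expressing KCNQ1. Medium: assay buffer for compound exposure, DMSO matched across wells. Reagent: K+/Tl+ depolarizing stimulus. Compound dosing: single-concentration screen. Times: 37 °C overnight plating, 90-min dark dye load, 20-min compound pretreatment. Technique: FluxOR Tl+ flux fluorescence.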
hERG protect: compounds protecting human hERG from proarrhythmic drug block; Q12809; CHO-hERG, FluxOR thallium flux, dofetilide IC70 present; activation (rescue from dofetilide block), less the hit threshold, % at 10 µM; 310,000 tested, 0.51% active;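 active = activation above the mean of controls blocked by dofetilide plus 5 SD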;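 note: thallium influx through hERG after potassium depolarization seen as dye fluorescence rise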
KCNK3 block: human KCNK3 channel inhibition, primary screen; CHO-KCNK3 thallium flux, FluxOR fluorescence; hits give low values; B-score at 10 µM; 340,000 tested, 0.84% active;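 active = B-score under library mean minus 4 SD, starting fluorescence ratio at most library mean plus 5 SD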;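 note: more negative B-score means stronger inhibition of thallium flux through KCNK3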
Target sequence (O14649 whole entry, looked up): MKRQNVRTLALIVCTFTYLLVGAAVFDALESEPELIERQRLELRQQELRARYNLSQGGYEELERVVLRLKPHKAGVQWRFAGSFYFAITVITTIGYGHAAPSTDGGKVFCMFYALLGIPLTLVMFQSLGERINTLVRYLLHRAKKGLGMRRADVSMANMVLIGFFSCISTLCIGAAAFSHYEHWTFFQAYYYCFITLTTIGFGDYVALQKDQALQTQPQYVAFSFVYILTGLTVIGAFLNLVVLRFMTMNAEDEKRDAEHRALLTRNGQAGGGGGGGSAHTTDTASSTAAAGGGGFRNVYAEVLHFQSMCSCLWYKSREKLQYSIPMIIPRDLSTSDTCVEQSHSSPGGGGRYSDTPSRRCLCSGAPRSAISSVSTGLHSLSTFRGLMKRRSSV
KCNQ1 block: inhibitors of human KCNQ1 potassium channel; 310,000 tested, 1.3% active; B-score at 10 µM; AID 2642; CHO-K1 KCNQ1, FluxOR thallium flux fluorescence; hits give high values; P51787;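 active = compounds whose thallium flux B-score, printed positive for inhibition, exceeds three library SD while starting fluorescence stays within three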;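 note: channel opened by potassium depolarization with thallium stimulus after 20 min compound exposure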
KCNK9 block: inhibitors of human KCNK9 two-pore domain potassium channel; HEK293 KCNK9, FluxOR thallium flux fluorescence; hits give low values; 310,000 tested, 1.2% active; AID 488922; B-score at 10 µM;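 active = ratio B-score over 3 SD below the library mean, with starting fluorescence within 5 SD of its mean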;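 note: negative B-score means less thallium flux so channel inhibition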
Kir21 inh: blocks the mouse Kir2.1 inward-rectifier potassium channel; B-score at 10 µM; 310,000 tested, 0.85% active; HEK293-Kir2.1, FluxOR thallium flux fluorescence; hits give low values; P35561; AID 1672;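 active = fluorescence ratio B-score at or below minus 3 SD of library scores, with starting-brightness B-score within 2 SD, cut at about -4.2 in these data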;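 note: channel flux triggered by added potassium and thallium sulfate stimulus; B-score of peak minus minimum fluorescence over baseline after thallium stimulus; more negative B-score means stronger Kir2.1 block with less thallium influx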
* marks the source's active call; other numbers are inactive results.

`CCn1c(NCc2c[nH]c3ccccc23)nc2ccccc21` gave KCNQ1 act inactive, hERG protect -12, KCNK3 block inactive, KCNQ1 block inactive, KCNK9 block inactive and Kir21 inh -3.3.
`O=C(CSc1nc2[nH]ncc2c(=O)n1-c1ccccc1)NCCc1ccccc1` gave KCNQ1 act inactive, hERG protect -14, KCNK3 block inactive, KCNQ1 block inactive, KCNK9 block inactive and Kir21 inh 1.2.
Screening COc1cc2nc(Nc3ccc(F)cc3)nc(N)c2cc1OC returned KCNQ1 act inactive, hERG protect -5, KCNK3 block inactive, KCNQ1 block inactive, KCNK9 block inactive and Kir21 inh -5.9*.
CCN(CC)C(=O)c1cc2sc3ccccc3c2s1 was read as KCNQ1 act inactive, hERG protect -9, KCNK3 block inactive, KCNQ1 block inactive, KCNK9 block -7.5* and Kir21 inh -1.2.
For Cc1ccc(/C=N/Nc2cc(C)nc(NCc3ccccc3)n2)cc1 the results were KCNQ1 act inactive, hERG protect -8, KCNK3 block inactive, KCNQ1 block inactive, KCNK9 block inactive and Kir21 inh -0.3.
For Cc1ccc(Cl)cc1N(CC(=O)Nc1cccc(N(C)S(C)(=O)=O)c1)S(C)(=O)=O the results were KCNQ1 act inactive, hERG protect -18, KCNK3 block inactive, KCNQ1 block inactive, KCNK9 block inactive and Kir21 inh -1.6.
COc1cc(N(C)C)ccc1C=c1c2ccccc2n2c1cc(-c1ccccc1)[n+]2C was read as KCNK3 block inactive.
CCCCN1C[C@H](Cc2ccccc2)[C@@H](CC(=O)NCc2ccc(OC)cc2)C1=O was read as KCNQ1 act inactive, hERG protect -6, KCNK3 block inactive, KCNQ1 block inactive, KCNK9 block inactive and Kir21 inh -1.8.
`O=C(CSc1nnc(SCc2cccc3ccccc23)s1)N/N=C/c1c[nH]c2ccccc12` gave KCNQ1 act inactive, hERG protect -1, KCNK3 block inactive, KCNQ1 block inactive, KCNK9 block inactive and Kir21 inh 0.08.
`O=C(c1ccc(-c2ccc(Cl)cc2)o1)N1CCN(c2ccc([N+](=O)[O-])cc2Cl)CC1` gave KCNQ1 act inactive, hERG protect -14, KCNK3 block inactive, KCNQ1 block 7*, KCNK9 block inactive and Kir21 inh 0.23.
Screening Cc1onc(-c2ccccc2)c1C(=O)NC(=S)Nc1sc2c(c1C#N)CCC(C)C2 (stereo not given) returned KCNQ1 act 21*, hERG protect 15*, KCNK3 block inactive, KCNQ1 block inactive, KCNK9 block inactive and Kir21 inh -0.03.
N#CCCN(Cc1cccnc1)C(=O)c1sc2cc(F)ccc2c1Cl was read as KCNQ1 act inactive, hERG protect -6, KCNK3 block inactive, KCNQ1 block inactive, KCNK9 block inactive and Kir21 inh -0.79.
`CCC(=O)NCCCCCCNC(=O)CC` gave KCNQ1 act inactive, hERG protect 6.9*, KCNK3 block inactive, KCNQ1 block inactive, KCNK9 block inactive and Kir21 inh -0.15.
Screening CC(C)CCNC(=O)Cn1c(=O)oc2cc(S(=O)(=O)N3CCc4ccccc43)ccc21 returned KCNQ1 act inactive, hERG protect -1, KCNK3 block inactive, KCNQ1 block inactive, KCNK9 block -9.2* and Kir21 inh -0.56.
Screening CCN(CC)S(=O)(=O)c1ccc(N(C)C)c(NC(=O)C2CCCC2)c1 returned KCNQ1 act inactive, hERG protect -9, KCNK3 block inactive, KCNQ1 block inactive, KCNK9 block inactive and Kir21 inh -2.2.
For COC(=O)C(CC(C)C)NC(=O)CSc1nc(-c2ccccc2)c(C#N)c(=O)[nH]1 (stereo not given) the results were KCNQ1 act inactive, hERG protect 5.3*, KCNK3 block inactive, KCNQ1 block inactive, KCNK9 block inactive and Kir21 inh -0.31.
Screening S=C(Nc1ccccc1)Nc1ccc(Br)cc1 returned KCNQ1 act inactive, hERG protect -11, KCNK3 block inactive, KCNQ1 block 6*, KCNK9 block inactive and Kir21 inh -0.38.
For CCOc1ccc(-n2c(SCC(=O)Nc3ccc4c(c3)OCO4)nc3ccccc3c2=O)cc1 the results were KCNQ1 act inactive, hERG protect -7, KCNK3 block inactive, KCNQ1 block inactive, KCNK9 block inactive and Kir21 inh -1.
`CC(C)C(=O)NC(Nc1ccccc1F)C(Cl)(Cl)Cl` (stereo not given) gave KCNQ1 act inactive, hERG protect -2, KCNK3 block inactive, KCNQ1 block inactive, KCNK9 block inactive and Kir21 inh -4.5*.
`c1cc2ccc3ccc(CN4CCOCC4)c4ccc(c1)c2c34` gave KCNQ1 act inactive, hERG protect -8, KCNK3 block inactive, KCNQ1 block inactive, KCNK9 block inactive and Kir21 inh 0.31.
`CN(C)S(=O)(=O)c1cccc(NC(=S)Nc2cc(Cl)cc(Cl)c2)c1` gave KCNQ1 act inactive, hERG protect -24, KCNK3 block inactive, KCNQ1 block 7*, KCNK9 block inactive and Kir21 inh -2.4.
Cc1ccc(S(=O)(=O)CC(O)COc2ccc(F)cc2Cl)c(C)c1 (stereo not given) was read as KCNQ1 act inactive, hERG protect -6, KCNK3 block inactive, KCNQ1 block inactive, KCNK9 block inactive and Kir21 inh -6.1*.
CC(C)(C)c1ccc(C(=O)NC(=S)N2CCCCCC2)cc1 was read as KCNQ1 act 22*, hERG protect 8.4*, KCNK3 block inactive, KCNQ1 block inactive, KCNK9 block inactive and Kir21 inh 1.7.
Screening C=CCn1c(SCC(=O)NC(C)(C)C)nnc1-c1ccccc1O returned KCNQ1 act inactive, hERG protect -9, KCNK3 block inactive, KCNQ1 block inactive, KCNK9 block inactive and Kir21 inh 0.26.
`O=C(Nc1cccc(NC(=O)c2ccc(-c3cccc(Br)c3)o2)c1)c1ccco1` gave KCNQ1 act inactive, hERG protect -27, KCNK3 block inactive, KCNQ1 block inactive, KCNK9 block -12* and Kir21 inh -0.96.
`COC(=O)C1=C(C)N(c2cccc(OC)c2)C(=O)/C1=C\c1ccco1` gave KCNQ1 act inactive, hERG protect -6, KCNK3 block inactive, KCNQ1 block inactive, KCNK9 block -7.3* and Kir21 inh 0.28.
For NC(=O)C1(Nc2ccc(Br)cc2)CCCC1 the results were KCNK3 block inactive.
`COc1ccccc1C1CCN(C(=O)C2CCCCC2)CC1` gave KCNQ1 act inactive, hERG protect -5, KCNK3 block inactive, KCNQ1 block inactive, KCNK9 block inactive and Kir21 inh -1.1.
`O=C(O)c1ccc(N=NNc2cccc([N+](=O)[O-])c2)cc1` gave KCNQ1 act inactive, hERG protect -1, KCNK3 block inactive, KCNQ1 block inactive, KCNK9 block inactive and Kir21 inh 1.5.
Screening Clc1ccc(-c2csc(Nc3ccccc3)[n+]2Cc2ccco2)c(Cl)c1 returned KCNQ1 act inactive, hERG protect -20, KCNK3 block inactive, KCNQ1 block inactive, KCNK9 block -7.3* and Kir21 inh -3.6.
